The values that follow come from ChEMBL document CHEMBL1123265, “Synthesis and antihypertensive activity of 4-(cyclic amido)-2H-1-benzopyrans” (1986).

Holding throughout (type): functional
The subject of assay [1] is Rattus norvegicus. Kind of assay: Maximum fall in blood pressure was evaluated at an oral dose of 10.0 mg/kg in (SHR) spontaneous hypertensive rats. The procedure, abridged: (§1)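 Conscious spontaneously hypertensive rats (Okamoto-derived, 14–24 weeks old; systolic pressure >180 mmHg counted as hypertensive), six or more per dose level. Given orally by dosing needle into the esophagus as solution or suspension in 1% w/v methylcellulose. Systolic pressure read by tail cuff, each reading the mean of at least six recordings, taken before dosing and at intervals up to 6 h; maximum fall recorded.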

For assay [2], the system named is Rattus norvegicus. Kind of assay: Maximum fall in blood pressure was evaluated at an oral dose of 3.0 mg/kg in (SHR) spontaneous hypertensive rats. An outline of the steps: as §1
Assay [3] relates to Rattus norvegicus. The assay can be described thus: Maximum fall in blood pressure was evaluated at an oral dose of 1.0 mg/kg in (SHR) spontaneous hypertensive rats. The procedure, abridged:
as §1

Assay [4] has as its system Rattus norvegicus. Kind of assay: Maximum fall in blood pressure was evaluated at an oral dose of 0.1 mg/kg in (SHR) spontaneous hypertensive rats. An outline of the steps:
as §1

For assay [5], the system named is Rattus norvegicus. The assay can be described thus: Maximum fall in blood pressure was evaluated at an oral dose of 0.3 mg/kg in (SHR) spontaneous hypertensive rats. An outline of the steps:
as §1

Assay [6] has as its system Rattus norvegicus. Kind of assay: Maximum fall in blood pressure was evaluated at an oral dose of 10 mg/kg in (SHR) spontaneous hypertensive rats. The procedure, abridged: as §1
Assay [7] relates to Rattus norvegicus. Kind of assay: Maximum fall in blood pressure was evaluated at an oral dose of 0.03 mg/kg in (SHR) spontaneous hypertensive rats. The procedure, abridged:
as §1

As for `COC(=O)C1=C(C)NC(C)=C(C(=O)OC)C1c1ccccc1[N+](=O)[O-]` [NIFEDIPINE], the “Max fall in blood pressure” value was found to be 36% in the assay with Rattus norvegicus [1], 27% with Rattus norvegicus [2] and 13% with Rattus norvegicus [3].
Take `CC(=O)Nc1cc2c(cc1[N+](=O)[O-])C(N1CCCC1=O)[C@H](O)C(C)(C)O2` (stereo partly specified): the “Max fall in blood pressure” value was 37% in the assay on Rattus norvegicus [4] and 62% in the assay on Rattus norvegicus [5].
In the case of `CC1(C)Oc2ccccc2C(N2CCCC2=O)[C@@H]1O` (stereo partly specified), the “Max fall in blood pressure” value with Rattus norvegicus [6] came out at 9%.
For `CC1(C)Oc2ccc(C#N)cc2C(N2CCN(Cc3ccccc3)CC2=O)[C@@H]1O` (stereo partly specified), the results for the “Max fall in blood pressure” value in the assay on Rattus norvegicus [3], in the assay on Rattus norvegicus [4] and in the assay with Rattus norvegicus [5] were 35%, 10% and 26%, respectively.
On to `CC1(C)Oc2cc([N+](=O)[O-])c(N)cc2C(N2CCCC2=O)[C@@H]1O` (stereo partly specified), for which the “Max fall in blood pressure” value in the assay on Rattus norvegicus [3] is listed as 25%.
Turning to `CC(=O)Nc1cc2c(cc1[N+](=O)[O-])OC(C)(C)[C@@H](O)C2N1CCCC1=O` (stereo partly specified), the “Max fall in blood pressure” value in the assay on Rattus norvegicus [2] is 14%; with Rattus norvegicus [3], 3%.
With `CC1(C)Oc2ccc(C#N)cc2C(N2CCOCC2=O)[C@@H]1O` (stereo partly specified), the “Max fall in blood pressure” value worked out at 27% in the assay on Rattus norvegicus [3] and 26% in the assay with Rattus norvegicus [5].
As for `CC1(C)C=C(N2CCCC2=O)c2cc(Cl)ccc2O1`, in the assay with Rattus norvegicus [1], the “Max fall in blood pressure” value is 36%.
Take `CC1(C)Oc2ccc(C#N)cc2C(N2CCSCC2=O)[C@@H]1O` (stereo partly specified): the results for the “Max fall in blood pressure” value in the assay on Rattus norvegicus [6] and in the assay with Rattus norvegicus [3] were 12% and 9%, respectively.
In the case of `CC1(C)Oc2ccc(C#N)cc2C(N2CCOC2=O)[C@@H]1O` (stereo partly specified), the “Max fall in blood pressure” value in the assay on Rattus norvegicus [3] turned out to be 29%; in the assay on Rattus norvegicus [5], 20%.
Take `CN1CCN(C2c3cc(C#N)ccc3OC(C)(C)[C@H]2O)C(=O)C1` (stereo partly specified): the results for the “Max fall in blood pressure” value with Rattus norvegicus [4] and with Rattus norvegicus [5] were 20% and 37%, respectively.
The corresponding values for `CC1(C)Oc2ccc(C#N)cc2C(N2CCCC2=O)C1O` (single isomer, unassigned) [CROMAKALIM] are 31% and 47%.
For `CC(=O)c1ccc2c(c1)C(N1CCCCC1=O)[C@H](O)C(C)(C)O2` (stereo partly specified), the “Max fall in blood pressure” value in the assay with Rattus norvegicus [3] stood at 66%; in the assay on Rattus norvegicus [5], 29%.
Turning to `CC1(C)Oc2ccc(C#N)cc2C(N2CC[N+](C)(C)CC2=O)[C@@H]1O.[I-]` (stereo partly specified), in the assay on Rattus norvegicus [3], the “Max fall in blood pressure” value amounted to 9%.
Consider `CC1(C)Oc2ccc(C#N)cc2[C@@H](N2CCCC2=O)[C@@H]1O` (single isomer, unassigned) [LEVCROMAKALIM], for which the entries for the “Max fall in blood pressure” value with Rattus norvegicus [1] and in the assay with Rattus norvegicus [3] were 46% and 23%, respectively.
On to `CC1(C)Oc2ccc([N+](=O)[O-])cc2C(N2CCCC2=O)[C@@H]1O` (stereo partly specified), for which the “Max fall in blood pressure” value with Rattus norvegicus [3] amounted to 63%; with Rattus norvegicus [5], 27%.
Consider `CN1CCCN(C2=CC(C)(C)Oc3ccc(C#N)cc32)C1=O`, for which the “Max fall in blood pressure” value in the assay with Rattus norvegicus [3] was found to be 29%.
In the case of `CC1(C)Oc2ccc(C#N)cc2C(N2OCCC2=O)[C@@H]1O` (stereo partly specified), in the assay with Rattus norvegicus [1], the “Max fall in blood pressure” value was 19%.
Turning to `CC1(C)Oc2ccc(C#N)cc2C(N2CCN(C(=O)c3ccco3)CC2=O)[C@@H]1O` (stereo partly specified), the “Max fall in blood pressure” value in the assay with Rattus norvegicus [2] amounted to 43%; in the assay on Rattus norvegicus [3], 15%.
Take `CC1(C)C=C(N2CCCCCC2=O)c2cc(C#N)ccc2O1`: the “Max fall in blood pressure” value with Rattus norvegicus [6] is reported as 36%; in the assay on Rattus norvegicus [3], 15%.
Regarding `CC(=O)c1ccc2c(c1)C(N1CCCC1=O)[C@H](O)C(C)(C)O2` (stereo partly specified), the “Max fall in blood pressure” value in the assay with Rattus norvegicus [3] was found to be 56%; in the assay with Rattus norvegicus [5], 33%.
Compound `CC1(C)C=C(N2CCCC2=O)c2cc(C#N)ccc2O1` showed a Max fall in blood pressure in the assay on Rattus norvegicus [5] of 47%.
For the compound `CC1(C)Oc2ccc(C#N)cc2C(N2CCCC2)[C@@H]1O` (stereo partly specified), the “Max fall in blood pressure” value worked out at 29% in the assay on Rattus norvegicus [3], 8% in the assay on Rattus norvegicus [4] and 21% in the assay on Rattus norvegicus [5].
Take `CC1(C)CC(N2CCCC2=O)c2cc(C#N)ccc2O1` (stereo unspecified): the “Max fall in blood pressure” value in the assay on Rattus norvegicus [2] is on record as 45%; in the assay on Rattus norvegicus [3], 15%.
With `CC1(C)Oc2ccc(C#N)cc2C(N2CCCCCCC2=O)[C@@H]1O` (stereo partly specified), the “Max fall in blood pressure” value in the assay on Rattus norvegicus [1] is 11%.
On to `CC(=O)c1ccc2c(c1)C(N1CCN(C(=O)c3ccc(F)cc3)CC1=O)[C@H](O)C(C)(C)O2` (stereo partly specified), for which the “Max fall in blood pressure” value in the assay on Rattus norvegicus [1] is reported as 16%.
Take `CC1(C)Oc2ccc(C#N)cc2C(N2CCSC2=O)[C@@H]1O` (stereo partly specified): the “Max fall in blood pressure” value in the assay on Rattus norvegicus [3] was determined as 30%; with Rattus norvegicus [5], 27%.
In the case of `CC1(C)Oc2cc([N+](=O)[O-])ccc2C(N2CCCC2=O)[C@@H]1O` (stereo partly specified), the “Max fall in blood pressure” value in the assay with Rattus norvegicus [6] is reported as 68%; in the assay on Rattus norvegicus [3], 56%; in the assay on Rattus norvegicus [5] it was 12%.
Regarding `O=C1CCCN1C1c2cc([N+](=O)[O-])ccc2OC[C@H]1O` (stereo partly specified), the “Max fall in blood pressure” value in the assay with Rattus norvegicus [1] amounted to 5%.
For `CC1(C)Oc2ccc(C#N)cc2C(N2CCCCCC2=O)[C@@H]1O` (stereo partly specified), the “Max fall in blood pressure” value in the assay with Rattus norvegicus [3] is recorded as 10%.
Take `CC1(C)C=C(N2CCCCC2=O)c2cc(C#N)ccc2O1`: the “Max fall in blood pressure” value stood at 55% in the assay with Rattus norvegicus [3] and 25% in the assay on Rattus norvegicus [5].
Turning to `CC(=O)c1ccc2c(c1)C(N1CCCC1=O)=CC(C)(C)O2`, the “Max fall in blood pressure” value with Rattus norvegicus [3] is 48%.
Regarding `CC1(C)Oc2ccc(C#N)cc2C(N2CCCC2=O)[C@@H]1O` (stereo partly specified), the “Max fall in blood pressure” value was 47% in the assay on Rattus norvegicus [3], 13% in the assay with Rattus norvegicus [4] and 39% in the assay with Rattus norvegicus [5].
In the case of `CC1Oc2ccc([N+](=O)[O-])cc2C(N2CCCC2=O)[C@@H]1O` (stereo partly specified), in the assay with Rattus norvegicus [1], the “Max fall in blood pressure” value came to 34%.
As for `CC1(C)C=C(N2CCSC2=O)c2cc(C#N)ccc2O1`, the “Max fall in blood pressure” value amounted to 27% in the assay on Rattus norvegicus [3] and 9% with Rattus norvegicus [5].
For the compound `CC(=O)O[C@H]1C(N2CCCC2=O)c2cc(C#N)ccc2OC1(C)C` (stereo partly specified), the figures for the “Max fall in blood pressure” value in the assay on Rattus norvegicus [2] and in the assay with Rattus norvegicus [3] were 39% and 30%, respectively.
As for `COC(=O)c1ccc2c(c1)C(N1CCCCC1=O)[C@H](O)C(C)(C)O2` (stereo partly specified), the entries for the “Max fall in blood pressure” value with Rattus norvegicus [3] and with Rattus norvegicus [5] were 42% and 13%, respectively.
As for `CC1(C)Oc2ccc(C#N)cc2C(N2CCNCC2=O)[C@@H]1O` (stereo partly specified), the “Max fall in blood pressure” value in the assay with Rattus norvegicus [4] is 28%; with Rattus norvegicus [5] it was 53%.
Consider `CC1(C)Oc2ccc(C=O)cc2C(N2CCCC2=O)[C@@H]1O` (stereo partly specified), for which, in the assay with Rattus norvegicus [1], the “Max fall in blood pressure” value was found to be 25%.
Consider `CC1(C)C=C(N2CCCC2=O)c2cc([N+](=O)[O-])ccc2O1`, for which the “Max fall in blood pressure” value in the assay with Rattus norvegicus [3] was 68%.
With `CN1CCCN(C2c3cc(C#N)ccc3OC(C)(C)[C@H]2O)C1=O` (stereo partly specified), the “Max fall in blood pressure” value in the assay on Rattus norvegicus [3] was 23%.
Turning to `CC1(C)Oc2ccc(C#N)cc2C(N2CCCCC2=O)[C@@H]1O` (stereo partly specified), the “Max fall in blood pressure” value with Rattus norvegicus [3] was found to be 59%; in the assay on Rattus norvegicus [4], 46%; in the assay with Rattus norvegicus [7] it was 27%; in the assay on Rattus norvegicus [5], 49%.
Turning to `CC1(C)Oc2ccc(C#N)cc2C(N2CCCC2=O)[C@@H]1OC=O` (stereo partly specified), the “Max fall in blood pressure” value with Rattus norvegicus [3] is recorded as 36%; in the assay with Rattus norvegicus [5], 31%.
`CCCCN1CCN(C2c3cc(C#N)ccc3OC(C)(C)[C@H]2O)C(=O)C1` (stereo partly specified): the “Max fall in blood pressure” value with Rattus norvegicus [3] worked out at 61%; with Rattus norvegicus [4], 18%; with Rattus norvegicus [5], 48%.
For the compound `CC1(C)Oc2ccc(C#N)cc2C(N2CCCC2=S)[C@@H]1O` (stereo partly specified), the “Max fall in blood pressure” value with Rattus norvegicus [4] is 16%; in the assay on Rattus norvegicus [5], 39%.
`COC(=O)c1ccc2c(c1)C(N1CCCC1=O)[C@H](O)C(C)(C)O2` (stereo partly specified): the “Max fall in blood pressure” value in the assay on Rattus norvegicus [6] is 44%; with Rattus norvegicus [3] it was 20%; in the assay on Rattus norvegicus [5], 11%.
In the case of `CC1(C)Oc2c(cccc2[N+](=O)[O-])C(N2CCCC2=O)[C@@H]1O` (stereo partly specified), the “Max fall in blood pressure” value in the assay on Rattus norvegicus [3] turned out to be 7%.
In the case of `CC1(C)Oc2ccc(C#N)cc2C(N2CCN(C(=O)c3ccccc3)CC2=O)[C@@H]1O` (stereo partly specified), the “Max fall in blood pressure” value in the assay with Rattus norvegicus [1] is listed as 14%.
As for `CC(=O)N1CCN(C2c3cc(C#N)ccc3OC(C)(C)[C@H]2O)C(=O)C1` (stereo partly specified), the figures for the “Max fall in blood pressure” value with Rattus norvegicus [2] and in the assay on Rattus norvegicus [3] were 23% and 17%, respectively.
As for `CC1(C)Oc2ccc(Cl)cc2C(N2CCCC2=O)[C@@H]1O` (stereo partly specified), the “Max fall in blood pressure” value came to 37% with Rattus norvegicus [6] and 8% in the assay with Rattus norvegicus [3].
